Assay results published in PubChem BioAssay AID588395 (Southern Research Specialized Biocontainment Screening …, 2011).
Calls of active or inactive are those of the source.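 How the source made its calls: active means phage lysis blocked by at least 50% at any tested dose; inconclusive means replicate wells disagree with each other; inactive means the rest.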

Assays:
[1] = blocking phage-induced lysis of E. coli UTI89 – set 7, capsule biogenesis inhibitor project, dose response (AID 588395); conditions: E. coli UTI89 K1F phage lysis inhibition, OD600 3 h; at 100 µM (top of the series)
Procedure, shortened: (§1)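 Material – E. coli UTI89 (K1) · Quantity – culture at 1:100 dilution · Medium – LB broth · Also added – K1F phage · Times – 1.25 h pre-infection at 37 °C, 3 h phage exposure · Detection – absorbance at 600 nm (OD600) · Read-out – inhibition of phage lysis from OD600 at 3 h post-infection · Controls – phage-resistant kpsM mutant culture as lysis-resistant comparison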

[2] = test system: E. coli UTI89 K1F phage lysis inhibition, OD600 3 h; assay: as above
Procedure, shortened: as §1

Structure (SMILES)	inhibition of phage lysis [1]	IC50 [2] [µM]
O=C(Nc1nc2ccc(Br)cc2s1)c1ccc(Br)o1	9.79% (inactive)	–
COc1ccc2nc(NC(=O)c3ccc(Br)cc3)sc2c1	4.68% (inactive)	–
O=C(Nc1nc2ccc(Cl)cc2s1)c1ccc(Br)o1	-4.26% (inactive)	–
COc1ccc(NC(=O)c2ccc3ncsc3c2)cc1	4.51% (inactive)	–
O=C(Nc1nc2ccc(OC(F)(F)F)cc2s1)c1ccc(Br)s1	1.91% (inactive)	–
O=C(Nc1nc2ccccc2s1)c1ccc(Br)o1	0% (inactive)	–
COc1ccc2nc(NC(=O)c3cc(Br)c(Br)s3)[nH]c2c1	-1.23% (inactive)	–
COc1ccc2nc(NS(=O)(=O)c3ccc(Br)s3)sc2c1	-0.42% (inactive)	–
O=C(Nc1nc2ccc(C(F)(F)F)cc2s1)c1ccc(Br)cc1	2.13% (inactive)	–
O=C(Nc1nc2ccccc2s1)c1ccc(Br)s1	-6.12% (inactive)	–
O=C(Nc1nc2ccc(F)cc2s1)c1ccc(Br)cc1	-15.7% (inactive)	–
O=C(Nc1nc2ccc(C(F)(F)F)cc2s1)c1ccc(Br)o1	1.64% (inactive)	–
Cc1ccc(C(=O)Nc2nc3ccc(Br)cc3s2)s1	-11.1% (inactive)	–
COc1ccc2nc(NC(=O)c3ccc(Br)o3)[nH]c2c1	0.41% (inactive)	–
COc1ccc2nc(NC(=O)c3ccc(Br)s3)[nH]c2c1	0.85% (inactive)	–
O=C(Nc1nc2ccc(OC(F)(F)F)cc2s1)c1ccc(Br)cc1	-15.3% (inactive)	–
O=S(=O)(Nc1nc2ccccc2s1)c1ccc(Br)s1	-2.08% (inactive)	–
O=C(Nc1nc2ccc(Br)cc2s1)c1ccc(Br)s1	18% (inactive)	–
O=C(Nc1nc2ccccc2s1)c1ccc(Br)cc1	1.7% (inactive)	–
Cc1ccc(NC(=O)c2ccc3ncccc3c2)cc1	0% (inactive)	–
COc1ccc(NC(=O)c2ccc3ncccc3c2)cc1	-4.29% (inactive)	–

Structure (SMILES)	inhibition of phage lysis [1]	IC50 [2] [µM]
Cc1ccc(C(=O)Nc2nc3ccc(Cl)cc3s2)s1	-2.05% (inactive)	–
COC(=O)c1ccc(NC(=O)c2ccc3ncccc3c2)cc1	39.1% (inactive)	–
O=C(Nc1nc2ccc(Cl)cc2s1)c1ccc(Br)cc1	12.9% (inactive)	–
O=C(Nc1cccnc1)c1ccc2ncsc2c1	0.82% (inactive)	–
O=C(Nc1ccc(C(F)(F)F)cc1)c1ccc2ncccc2c1	2.46% (inactive)	–
Cc1ccc(C(=O)Nc2nc3ccccc3s2)s1	-9.44% (inactive)	–
COC(=O)c1ccc(NC(=O)c2ccc3ncsc3c2)cc1	9.02% (inactive)	–
O=C(Nc1nc2ccc(Br)cc2s1)c1ccc(Br)cc1	2.55% (inactive)	–
O=C(Nc1nc2ccc(Cl)cc2s1)c1ccc(Br)s1	6.12% (inactive)	–
COc1ccc2nc(NC(=O)c3ccc(Br)cc3)[nH]c2c1	-2.55% (inactive)	–
O=C(Nc1ccc(Br)cc1)c1ccc2ncccc2c1	-0.43% (inactive)	–
COc1ccc2nc(NC(=O)c3ccc(C)s3)sc2c1	-3.86% (inactive)	–
COc1ccc2nc(NC(=O)c3ccc(Br)o3)sc2c1	41.7% (inactive)	–
O=S(=O)(Nc1nc2ccc(Br)cc2s1)c1ccc(Br)s1	6.67% (inactive)	–
O=C(Nc1nc2ccc(C(F)(F)F)cc2s1)c1ccc(Br)s1	2.86% (inactive)	–
O=C(Nc1ccncc1)c1ccc2ncsc2c1	–	1.31
COc1ccc2nc(NC(=O)c3ccc(Br)s3)sc2c1	–	2.15
O=C(Nc1nc2ccc(F)cc2s1)c1ccc(Br)o1	15.8% (inactive)	–
O=C(Nc1nc2ccc(F)cc2s1)c1ccc(Br)s1	6.49% (inactive)	–
O=C(Nc1nc2ccc(OC(F)(F)F)cc2s1)c1ccc(Br)o1	-11.1% (inactive)	–
